Test results: ChEMBL document CHEMBL4513216, “Probing the Open Global Health Chemical Diversity Library for Multistage-Active Starting Points for Next-Generation Antimalarials” (ACS Infect Dis, 2020)

Experiment: Toxicity liver stage against HepG2, at 10uM
Format: cell-based
Set-up: test concentration 10 uM, cell line HepG2-A16-CD81EGFP
Details: human, HepG2-A16-CD81EGFP cells; read-out: INHIBITION
Method in brief: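 Uninfected HepG2-A16-CD81EGFP cells, 3 × 10^3 per well, 1536-well, plated on prespotted compound at 10 μM final, parasite-free screening media added to match infected plates; puromycin 10 μM positive, DMSO 0.5% negative; run in parallel with 48 h PbLuc assay at 37 °C, 5% CO2; viability by CellTiter-Glo luminescence, normalized to controls.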

| SMILES | cytotoxicity at 10 µM |
| --- | --- |
| CC(C)CC(NC(=O)OC(C)(C)C)C(N)=O (stereo not given) | 3.29% |
| CC(=O)N1CCOC[C@H](OCC(=O)N(C)C)C1 | -1.13% |
| CN1CCN(CC[C@@H]2CC[C@H](O)[C@@H](C(=O)Nc3ccccc3)O2)CC1 | -7.1% |
| CC1=Nc2c(c(=O)[nH]n2C2CCCC2)C(c2cccnc2)S1 (stereo not given) | -0.955% |
| Cn1cnc(S(=O)(=O)NCC2CCN(C(=O)Oc3ccccc3)CC2)c1 | -11.1% |
| CC(=O)N1CC2C[C@]2(NC(=O)c2ccco2)C1 (stereo not given in full) | -2.36% |
| CS(=O)(=O)N1CC2(CCN(C(=O)c3csnn3)CC2)c2ccccc21 | 7.88% |
| O=C1C[C@H]2[C@@H](CCN2C(=O)c2cscn2)N1Cc1cccnc1 | -0.184% |
| CN(C)C[C@@H]1C[C@@H]2CN(C(=O)Cc3cccs3)CC[C@@H]2N1C | 0.375% |
| CCOCC(=O)N1CCC[C@]2(C[C@@H](OCc3ccncc3)CO2)C1 | 14.5% |
| Cc1cccc(CO[C@@H]2C[C@H]3CN(C(=O)c4cnccn4)CCN3C2)n1 | -1.79% |
| Cc1cc(=O)[nH]c(=O)n1COCc1ccccc1 | -12.5% |
| CCCc1noc(C2CCN(C(=O)C3CCCO3)CC2)n1 (stereo not given) | 0.12% |
| O=C1CCC(c2nc(C3CCN(C(=O)C4CC4)CC3)no2)N1 (stereo not given) | -1.7% |
| Cn1cccc1C(=O)N1CCCC1c1ccc(CN2CCOCC2)cn1 (stereo not given) | 1.43% |
| O=S1(=O)NC(c2ccnc(N3CCOCC3)n2)=Nc2ccccc21 | 10.8% |
| COCCCNc1ncc(-c2cccc(F)c2)c(-c2nccn2C)n1 | 8.97% |
| O=C(Cn1cnc2cc3c(cc21)OCCCO3)NC1CCCCC1 | 5.68% |
| CCn1ncc(C(=O)NCCc2nc(-c3ccc(C)cc3)n[nH]2)c1C | 8% |
| COc1cccc(CNCc2cccnc2)c1 | -1.13% |
| Cc1nnc(Nc2cccc(C3CCN(CCO)CC3)n2)s1 | 2.37% |
| Cc1ccccc1CN(C)C(=O)CCc1nc(-c2nnc[nH]2)no1 | -42.1% |

| SMILES | cytotoxicity at 10 µM |
| --- | --- |
| COc1ccc2nc(C3CC3)cc(C(=O)NCC(=O)N(C)C)c2c1 | -3.41% |
| COC(=O)c1cccc(C(=O)N(C)Cc2ccsc2)c1 | 10.7% |
| Cc1nc(-c2ccncc2)nc(N(C)CCc2ccncc2)c1C | 11.6% |
| O=C(Cn1cccn1)NCC1CCCN(Cc2ccccc2)C1 (stereo not given) | -16.2% |
| CC(C)Cn1cc(NC(=O)NC(C)(C)c2nccs2)cn1 | 7.44% |
| CC(C)CCC(=O)N1CCN(C(C)c2nnc(CC(C)C)o2)CC1 (stereo not given) | -8.82% |
| CN(CC(O)C(F)(F)F)C(=O)Nc1cccc(Cn2cccn2)c1 (stereo not given) | 5.79% |
| O=C(NCCc1coc(-c2ccc(F)cc2)n1)NCC1CCOC1 (stereo not given) | -1.94% |
| CCOc1ccc(C(=O)NCc2ccnc(N3CCN(C)CC3)c2)cn1 | 0.935% |
| N#Cc1ccc(NCCS(=O)(=O)N2CCc3ccccc32)nc1 | -8.69% |
| CCCC(=O)N1CCCN(C(=O)Nc2ccc(C)s2)CC1 | -1.24% |
| Cc1n[nH]c(C2CN(C(=O)CCOCC(F)(F)F)CCO2)n1 (stereo not given) | -12.9% |
| O=C(Nc1nnc(C(F)F)s1)NC(CCO)c1cccs1 (stereo not given) | -3.44% |
| CC(=O)Nc1nc(CN2CCCC2Cn2cccn2)cs1 (stereo not given) | -14.4% |
| CCCc1n[nH]c(C2CN(C(=O)c3cc(C4CC4)on3)CCO2)n1 (stereo not given) | 0.471% |
| CS(=O)(=O)CCn1ccc(NC(=O)CCc2cccc(F)c2)n1 | -7.37% |
| N#CC1(NC(=O)COC(=O)Cn2cccn2)CCCC1 | 8.89% |
| CCC(C)NC(=O)c1cc(S(N)(=O)=O)c(Br)s1 (stereo not given) | -4.38% |
| CC(C)(C)NS(=O)(=O)c1ccccc1CNCc1cccc(O)c1 | -7.43% |
| O=C(C1CCCN(Cc2cccc(F)c2)C1)N1CCc2sccc2C1 (stereo not given) | -0.23% |
| CCOC1CCCN(C(=O)c2[nH]nc(C3CC3)c2Br)C1 (stereo not given) | -5.4% |
| Cc1cc(C)c(CCNC(=O)NCCCC(N)=O)c(C)c1 | -1.24% |

| SMILES | cytotoxicity at 10 µM |
| --- | --- |
| CC(C(=O)N(C)C1CCCCC1)S(=O)(=O)Cc1csc(-c2cccs2)n1 (stereo not given) | -4.27% |
| CC1CN(C)CCN1C(=O)Nc1nc(-c2ccco2)cs1 (stereo not given) | -5.02% |
| CCC1CN(C)c2ccccc2CN1C(=O)Nc1ccc(C)cc1 (stereo not given) | 4.01% |
| COc1ccc(C(=O)NS(C)(=O)=O)cc1-c1ccccc1 | -0.0142% |
| Cc1cc(CC(=O)NC2CCCN(c3ccccc3F)C2=O)n[nH]1 (stereo not given) | 1.46% |
| Cc1nsc(N2CCCN(C(=O)c3ccc4[nH]ccc4c3)CC2)n1 | 0.997% |
| CC(Cn1cccn1)NS(=O)(=O)Cc1ccc(F)cc1 (stereo not given) | 7.28% |
| NC(=O)C1(CNC(=O)CCc2ccc(Cl)s2)CCOCC1 | 9.09% |
| CC(NC(=O)N(C)Cc1ccncc1)c1nncn1C (stereo not given) | 2.57% |
| Cc1cccc(S(=O)(=O)N2Cc3nccn3CC(CN(C)C)C2)c1 (stereo not given) | -105% |
| COCCN1C[C@@H]2CN(c3cnccn3)C[C@@H]2C1=O | -104% |
| CCCOC1CCCN(c2ccnc(C(=O)NCc3ccco3)c2)C1 (stereo not given) | 5.58% |
| Cc1ccc(Oc2ncccc2CNC2CCSCC2)cn1 | -8.22% |
| Cc1[nH]nc(CCC(=O)NCC2COc3ccccc3C2)c1C (stereo not given) | -43.4% |
| O=C(c1ccoc1)N1CCc2ncnc(NCc3ccccn3)c2CC1 | 0.224% |
| Cc1ccc(-c2nc3cc(S(=O)(=O)N4CCCC4)ccc3n2C)o1 | 1.38% |
| CCCc1nnc(NCCn2nc(C)c(Cl)c2C)o1 | 1.89% |
| COCCNC(=O)CCC1CCN(Cc2cccc(SC)c2)CC1 | 14.6% |
| Cc1nn(C)cc1C(=O)N1CCCC(c2nccn2CC2CCC2)C1 (stereo not given) | 2.52% |
| Cc1cc(C)c2[nH]c(=O)c(CN3CCC(O)(CN(C)C)C3)cc2c1 (stereo not given) | -2.99% |
| CN(CCCc1nccn1C)c1nccc(-c2cc(C(=O)O)ccn2)n1 | -4.9% |
| Cc1ccc(CNC(=O)c2cc(CN3CCC(O)CC3)on2)s1 | -48.5% |

| SMILES | cytotoxicity at 10 µM |
| --- | --- |
| CCn1c(C)nnc1SCCNc1cc(N2CCOCC2)ncn1 | 0.801% |
| COc1ccccc1OC1CN(C(=O)C(c2ccc(F)cc2)N(C)C)C1 (stereo not given) | 1.42% |
| CN(C)C(=O)N1CCN(Cc2ccc3occc3c2)[C@H]2CS(=O)(=O)C[C@H]21 | -4.37% |
| Cc1n[nH]c(C)c1CN1CCC(c2cc(C(C)C)n[nH]2)CC1 | -6.88% |
| COc1cc(Cl)cc(C(=O)N2CCC3(CC2)CNC(=O)C3)c1 | -18.1% |
| O=C1NC2(CCN(C(=O)c3ccc(Cl)cc3)CC2)CC1c1ccccc1 (stereo not given) | -12.2% |
| O=C(COCc1ccccc1)N1CCN(c2ccc(Cl)cn2)CC1 | -5.98% |
| COc1ncc(-c2ccc(NC(C)=O)cc2)c(OC)n1 | -8.64% |
| CCC1(O)CCCN(c2ncnc3c2c(C)nn3C)C1 (stereo not given) | 2.14% |
| Cc1cccc2sc(NC(=O)CN3CCC(C)CC3)nc12 | 2.89% |
| Cc1cc2c(cc1CN1CCCCC1CCn1ccnc1C)OCO2 (stereo not given) | 3.09% |
| O=C(c1cncc(N2CCC(O)(CO)CC2)n1)N1CCCC1 | -7.71% |
| Fc1ccccc1Cc1noc(CN2CCCC(CN3CCCC3)C2)n1 (stereo not given) | -12.3% |
| COc1c(C2CCCN2C(=O)c2cc(C)on2)c(C)nn1C (stereo not given) | 0.407% |
| COc1ccc(S(=O)(=O)NC(=O)COC2CCCCC2)cc1 | -1.64% |
| CCOc1ccc(Cl)c(C(=O)N2CCN(CC(O)CC)CC2)n1 (stereo not given) | -4.85% |
| CC(C)c1ncncc1C(=O)N1CCCN(Cc2ccccc2)CC1 | -6.9% |
| Cc1cc(CN2CCN(C(=O)NCc3cccs3)CC2)on1 | -1.68% |
| CC1CN(CCOc2ccccc2C#N)CCN1Cc1nccn1C (stereo not given) | -10.8% |
| COc1cc(C(=O)N(Cc2cnn(C)c2)C(C)C)ccc1C | -3.14% |
| CNc1nc(CNC(=O)Nc2cccc(C(C)OC)c2)cs1 (stereo not given) | -13.3% |
| Cc1cc(CN2CCN(C(=O)NC(C)c3ccc(C)o3)CC2)on1 (stereo not given) | -8.72% |

| SMILES | cytotoxicity at 10 µM |
| --- | --- |
| Clc1cccc(OCCCN2CCOC(Cn3cncn3)C2)c1 (stereo not given) | -3.78% |
| COCc1nc(CN2CCOC(CNc3cccnn3)C2)cs1 (stereo not given) | -4.71% |
| CCc1nc(CN(C)C2CCN(CCn3cccn3)C2)no1 (stereo not given) | -2.21% |
| CN1CCN(C(=O)c2cnn(-c3ccccc3Cl)c2)CC1 | -5.51% |
| COCCc1noc(CN(C)C(=O)c2cccc(N3CCCC3=O)c2)n1 | -9.91% |
| Cc1nc(CN2CCOC(c3nc(C(C)C)n[nH]3)C2)oc1C (stereo not given) | -7.98% |
| Cc1csc(N2CCN(C(=O)CCNc3ncccn3)CC2)n1 | -10.1% |
| Cc1ccc(CN2CCc3ncnc(-c4cccnc4)c3CC2)o1 | 1.06% |
| Cc1ccc(CN2CCOC3(COCCN(Cc4ccncc4)C3)C2)o1 (stereo not given) | -109% |
| CN(C)C[C@@H]1C[C@@H]2CN(c3ncc(F)cn3)CC[C@@H]2N1C | 4.53% |
| CCCN1CCC2(C1)c1ccccc1S(=O)(=O)N2C (stereo not given) | 9.04% |
| Cn1ccnc1C(=O)N1CCC2(CCN2CC2CC2)C1 (stereo not given) | 11.8% |
| COc1nn(C)c2c1CCCN(C(=O)c1cccc3cccnc13)C2 | -104% |
| CN1CCCn2c(nc(CNC(=O)c3nccn3C)cc2=O)C1 | 4.68% |
| O=C(Cc1cccc(F)c1)N1CCc2ncnc(NC3CC3)c2CC1 | -98.5% |
| CN(C)[C@@H]1CN(C(=O)Cc2ccccc2)[C@@H]2CCCO[C@H]12 | 3.31% |
| CN1CC2(CCN(Cc3ccoc3)CC2)COc2ccccc2S1(=O)=O | -1.48% |
| COCC(=O)NCC1CCC(c2nnc(-c3ccncc3)o2)CC1 (stereo not given) | -3.49% |
| O=C(CC1CCCCC1)N1C[C@@H]2CC[C@H]1CN(Cc1cccnc1)C2 | -0.662% |
| CC(C)=CCN1C[C@@H]2CC[C@H]1CN(C(=O)CSc1ccncc1)C2 | -0.591% |
| O=C(C1CCS(=O)(=O)CC1)N1C[C@@H]2CC[C@H]1CN(Cc1ccccc1)C2 | -2.22% |
| CNc1ccccc1C(=O)N(C)CCc1ccccc1 | -1.76% |
